In brackets after ≈: the same amount, converted by molar mass.
How the values were obtained:
Type in all cases: functional
Escherichia coli [1] = test: (§1) Minimum inhibitory concentration of Escherichia coli growth.
Streptococcus pyogenes [2] = test: Minimum inhibitory concentration of Streptococcus pyogenes (wt) growth.
Procedure, shortened: (§2)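 Streptococcus pyogenes in Todd-Hewitt broth at 37 °C. The tier II strain is ATCC 49399. Overnight culture at about 1 × 10^7 cells/well, sample in 4% DMSO in water, duplicate. Percent growth versus a no-compound well by A595 at 24 h. MIC is a concentration range: full inhibition at the upper value, growth at the lower. Ampicillin and tetracycline were controls.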

Enterococcus faecalis = test: Minimum inhibitory concentration of Enterococcus faecalis growth.
Procedure, shortened: (§3)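 Broth-microdilution at 37 °C. Strains and media: E. faecalis ATCC 29212 in Todd-Hewitt, K. pneumoniae ATCC 13883 and P. vulgaris ATCC 8427 in nutrient broth, S. aureus ATCC 25923 in trypticase soy broth. About 1 × 10^7 cells/well, sample in 4% DMSO in water, duplicate. A595 read at 24 h versus a no-compound well. MIC is reported as a range. Ampicillin and tetracycline were controls.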

Escherichia coli [3] = test: as §1; remark: listed apart in the source
Candida albicans = test: Minimum inhibitory concentration of Candida albicans growth.
Procedure, shortened: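 Candida albicans ATCC 10231 in YM broth at 22 °C. Overnight culture added to sample in 4% DMSO in water, about 1 × 10^5 cells/well, 150 μL, duplicate. Growth scored visually at 48 h. MIC is reported as a concentration range: full inhibition at the upper value, viable cells at the lower. Amphotericin B was the positive control.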

Streptococcus pyogenes [4] = test: Minimum inhibitory concentration of Streptococcus pyogenes growth.; procedure, shortened: as §2
Pseudomonas aeruginosa = test: Minimum inhibitory concentration of Pseudomonas aeruginosa growth.
Procedure, shortened: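 Pseudomonas aeruginosa ATCC 27853 in nutrient broth at 37 °C. About 1 × 10^7 cells/well, sample in 4% DMSO in water, 150 μL, duplicate. Growth relative to an untreated well was read at A595 after 24 h. MIC is given as a range, complete inhibition at the higher concentration. Ciprofloxacin was the positive control.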

Proteus vulgaris = test: Minimum inhibitory concentration of Proteus vulgaris growth.; procedure, shortened: as §3
Staphylococcus aureus = test: Minimum inhibitory concentration of Staphylococcus aureus growth.; procedure, shortened: as §3
Klebsiella pneumoniae = test: Minimum inhibitory concentration of Klebsiella pneumoniae growth.; procedure, shortened: as §3
[5] = Escherichia coli, read-out: MIC
[6] = Streptococcus pyogenes, read-out: MIC

SMILES | MIC (Escherichia coli [1]) | MIC (Streptococcus pyogenes [2]) | MIC (Enterococcus faecalis) | MIC (Escherichia coli [3]; [5]) | MIC (Candida albicans; Candida albicans) | MIC (Streptococcus pyogenes [4]; [6]) | MIC (Pseudomonas aeruginosa) | MIC (Proteus vulgaris) | MIC (Staphylococcus aureus) | MIC (Klebsiella pneumoniae) | MIC (Escherichia coli [3]) | MIC (Candida albicans) | MIC (Streptococcus pyogenes [4])
COC(=O)c1cccc(CN(Cc2cccc(C(F)(F)F)c2)Cc2cccc(CN(CCNCCCO)Cc3cccc(C(F)(F)F)c3)n2)c1 | > 100 µM | 6 µM (≈ 4.22 µg/mL) | 6 µM (≈ 4.22 µg/mL) | 6 µM (≈ 4.22 µg/mL) | > 100 µM | 3 µM (≈ 2.11 µg/mL) | > 100 µM | > 100 µM | 12 µM (≈ 8.43 µg/mL) | > 100 µM | – | – | –
Cc1cccc(CN(CCNCCCO)Cc2cccc(CN(Cc3cccc([N+](=O)[O-])c3)Cc3cccc(C(F)(F)F)c3)n2)c1 | > 100 µM | 6 µM (≈ 3.81 µg/mL) | 6 µM (≈ 3.81 µg/mL) | 25 µM (≈ 15.9 µg/mL) | 50 µM (≈ 31.8 µg/mL) | 5 µM (≈ 3.18 µg/mL) | > 100 µM | > 100 µM | 6 µM (≈ 3.81 µg/mL) | > 100 µM | – | – | –
Cc1cccc(CN(CCNCCCO)Cc2cccc(CN(Cc3cccc(C)c3)Cc3cccc(C)c3)n2)c1 | 6 µM (≈ 3.3 µg/mL) | 6 µM (≈ 3.3 µg/mL) | 6 µM (≈ 3.3 µg/mL) | 5 µM (≈ 2.75 µg/mL) | 12 µM (≈ 6.61 µg/mL) | 5 µM (≈ 2.75 µg/mL) | > 100 µM | > 100 µM | 6 µM (≈ 3.3 µg/mL) | > 100 µM | – | – | –
Cc1cccc(CN(CCNCCCO)Cc2cccc(CN(Cc3cccc(C)c3)Cc3cccc(C(F)(F)F)c3)n2)c1 | > 100 µM | 6 µM (≈ 3.63 µg/mL) | 6 µM (≈ 3.63 µg/mL) | 25 µM (≈ 15.1 µg/mL) | < 12.5 µM | 5 µM (≈ 3.02 µg/mL) | > 100 µM | > 100 µM | 6 µM (≈ 3.63 µg/mL) | 12 µM (≈ 7.26 µg/mL) | – | – | –
OCCCNCCN(Cc1cccc(C(F)(F)F)c1)Cc1cccc(CN(Cc2ccccc2)Cc2cccc(C(F)(F)F)c2)n1 | > 100 µM | 12 µM (≈ 7.74 µg/mL) | 12 µM (≈ 7.74 µg/mL) | 3 µM (≈ 1.93 µg/mL) | > 100 µM | 3 µM (≈ 1.93 µg/mL) | > 100 µM | > 100 µM | 25 µM (≈ 16.1 µg/mL) | 50 µM (≈ 32.2 µg/mL) | – | – | –
OCCCNCCN(Cc1ccccc1)Cc1cccc(CN(Cc2ccccc2)Cc2ccccc2)n1 | 12 µM (≈ 6.1 µg/mL) | 6 µM (≈ 3.05 µg/mL) | 12 µM (≈ 6.1 µg/mL) | 10 µM (≈ 5.09 µg/mL) | 50 µM (≈ 25.4 µg/mL) | 5 µM (≈ 2.54 µg/mL) | 50 µM (≈ 25.4 µg/mL) | 50 µM (≈ 25.4 µg/mL) | 25 µM (≈ 12.7 µg/mL) | 50 µM (≈ 25.4 µg/mL) | – | – | –
OCCCNCCN(Cc1cccc(C(F)(F)F)c1)Cc1cccc(CN(Cc2cccc(C(F)(F)F)c2)Cc2cccc(C(F)(F)F)c2)n1 | > 100 µM | 12 µM (≈ 8.55 µg/mL) | > 100 µM | 5 µM (≈ 3.56 µg/mL) | > 100 µM | 5 µM (≈ 3.56 µg/mL) | > 100 µM | > 100 µM | 6 µM (≈ 4.28 µg/mL) | > 100 µM | – | – | –
COC(=O)c1cccc(CN(Cc2cccc(C(F)(F)F)c2)Cc2cccc(CN(CCNCCCO)Cc3cccc(C)c3)n2)c1 | > 100 µM | 6 µM (≈ 3.89 µg/mL) | 6 µM (≈ 3.89 µg/mL) | 25 µM (≈ 16.2 µg/mL) | < 12.5 µM | 5 µM (≈ 3.24 µg/mL) | > 100 µM | > 100 µM | 12 µM (≈ 7.79 µg/mL) | > 100 µM | – | – | –
OCCCNCCN(Cc1cccc(F)c1)Cc1cccc(CN(Cc2cccc(F)c2)Cc2cccc(F)c2)n1 | 12 µM (≈ 6.75 µg/mL) | 6 µM (≈ 3.38 µg/mL) | 25 µM (≈ 14.1 µg/mL) | 5 µM (≈ 2.81 µg/mL) | 50 µM (≈ 28.1 µg/mL) | 5 µM (≈ 2.81 µg/mL) | – | – | 12 µM (≈ 6.75 µg/mL) | – | – | – | –
Cc1cccc(CN(CCNCCCO)Cc2cccc(CN(Cc3cccc(C(F)(F)F)c3)Cc3cccc(C(F)(F)F)c3)n2)c1 | > 100 µM | 6 µM (≈ 3.95 µg/mL) | 6 µM (≈ 3.95 µg/mL) | 25 µM (≈ 16.5 µg/mL) | > 100 µM | 5 µM (≈ 3.29 µg/mL) | > 100 µM | > 100 µM | 12 µM (≈ 7.9 µg/mL) | > 100 µM | – | – | –
O=[N+]([O-])c1cccc(CN(Cc2cccc(C(F)(F)F)c2)Cc2cccc(CN(CCNCCCO)Cc3cccc(C(F)(F)F)c3)n2)c1 | > 100 µM | 6 µM (≈ 4.14 µg/mL) | 6 µM (≈ 4.14 µg/mL) | 6 µM (≈ 4.14 µg/mL) | > 100 µM | 3 µM (≈ 2.07 µg/mL) | > 100 µM | > 100 µM | 6 µM (≈ 4.14 µg/mL) | > 100 µM | 5 µM (≈ 3.45 µg/mL) | > 100 µM | 5 µM (≈ 3.45 µg/mL)
OCCCN(CCN(Cc1ccccc1)Cc1cccc(CN(Cc2ccccc2)Cc2ccccc2)n1)Cc1ccccc1 | – | – | – | 25 µM (≈ 15 µg/mL) | 5 µM (≈ 2.99 µg/mL) | 25 µM (≈ 15 µg/mL) | – | – | – | – | – | – | –
O=[N+]([O-])c1cccc(CN(CCNCCCO)Cc2cccc(CN(Cc3cccc([N+](=O)[O-])c3)Cc3cccc([N+](=O)[O-])c3)n2)c1 | > 100 µM | 12 µM (≈ 7.72 µg/mL) | > 100 µM | 10 µM (≈ 6.44 µg/mL) | > 100 µM | 5 µM (≈ 3.22 µg/mL) | > 100 µM | > 100 µM | 12 µM (≈ 7.72 µg/mL) | > 100 µM | – | – | –
Cc1cccc(CN(CCNCCCO)Cc2cccc(CN(Cc3ccccc3)Cc3cccc(C(F)(F)F)c3)n2)c1 | 25 µM (≈ 14.8 µg/mL) | 6 µM (≈ 3.54 µg/mL) | 6 µM (≈ 3.54 µg/mL) | 5 µM (≈ 2.95 µg/mL) | < 12.5 µM | 5 µM (≈ 2.95 µg/mL) | > 100 µM | > 100 µM | 6 µM (≈ 3.54 µg/mL) | 12 µM (≈ 7.09 µg/mL) | – | – | –
OCCCNCCN(Cc1cccc(C(F)(F)F)c1)Cc1cccc(CN(Cc2cccc(F)c2)Cc2cccc(C(F)(F)F)c2)n1 | > 100 µM | 6 µM (≈ 3.98 µg/mL) | 6 µM (≈ 3.98 µg/mL) | 6 µM (≈ 3.98 µg/mL) | > 100 µM | 6 µM (≈ 3.98 µg/mL) | > 100 µM | > 100 µM | 12 µM (≈ 7.95 µg/mL) | > 100 µM | – | – | –
Cc1cccc(CN(CCNCCCO)Cc2cccc(CN(Cc3cccc(F)c3)Cc3cccc(C(F)(F)F)c3)n2)c1 | > 100 µM | 6 µM (≈ 3.65 µg/mL) | 6 µM (≈ 3.65 µg/mL) | 5 µM (≈ 3.04 µg/mL) | < 12.5 µM | 5 µM (≈ 3.04 µg/mL) | > 100 µM | > 100 µM | 6 µM (≈ 3.65 µg/mL) | 25 µM (≈ 15.2 µg/mL) | – | – | –
COC(=O)c1cccc(CN(CCNCCCO)Cc2cccc(CN(Cc3cccc(C(=O)OC)c3)Cc3cccc(C(=O)OC)c3)n2)c1 | 25 µM (≈ 17.1 µg/mL) | 12 µM (≈ 8.19 µg/mL) | > 100 µM | 20 µM (≈ 13.7 µg/mL) | 50 µM (≈ 34.1 µg/mL) | 10 µM (≈ 6.83 µg/mL) | – | – | 25 µM (≈ 17.1 µg/mL) | – | – | – | –
NCc1cccc(CNCCNCCCO)n1 | – | – | – | > 100 µM | > 100 µM | > 100 µM | – | – | – | – | – | – | –
Cc1cccc(CN(Cc2cccc(C(F)(F)F)c2)Cc2cccc(CN(CCNCCCO)Cc3cccc(C(F)(F)F)c3)n2)c1 | > 100 µM | 6 µM (≈ 3.95 µg/mL) | 6 µM (≈ 3.95 µg/mL) | 3 µM (≈ 1.98 µg/mL) | > 100 µM | 3 µM (≈ 1.98 µg/mL) | > 100 µM | > 100 µM | 12 µM (≈ 7.9 µg/mL) | 100 µM (≈ 65.9 µg/mL) | – | – | –

Reference: ChEMBL document CHEMBL1131483, “Discovery of novel pyridinopolyamines with potent antimicrobial activity: deconvolution of mixtures synthesized by solution-phase combinatorial chemistry” (1998)
